Published values of several laboratories.

Compound	cell line	test	setting	quantity	result
CCCCCCCCc1ccc(C(=O)Nc2ccccc2C(=O)OCC)cc1	PC-3	cell growth or viability, MTT	72 h	IC50	> 100000 nM
O=C(O)CCn1cc(C(=O)c2ccc(F)cc2)c2cc(-c3ccc(N4CCNCC4)nc3)cnc21	A549	cell growth or viability, MTT	10 µM, 48 h	viability	88.5%
C[C@@H]1C[C@@H]([C@H](O)CC2CC(=O)NC(=O)C2)C(=O)[C@@H](C)C1	NIH3T3	cell growth or viability, MTT	24 h	IC50	800 nM
O=C1C=CC(=O)c2ccccc21	HFF-1	cell growth or viability, MTT	48 h	IC50	26700 nM
Cc1cc(C)cc(COc2cc3c(cc2OCc2cc(C)cc(C)c2)[C@H]2C[C@](O)(Cc4cn(CC(=O)Nc5ccc(S(=O)(=O)F)cc5)nn4)C[C@H](C)N2CC3)c1	PC-3	cell growth or viability, MTT	–	IC50	1330 nM
Nc1nc2sc(CCCCc3ccc(C(=O)N[C@@H](CCC(=O)O)C(=O)O)cc3)cc2c(=O)[nH]1	R2/PCFT4	cell growth or viability	96 h, pH 7.2	IC50	> 1000 nM
N[C@@H](Cc1ccc(N(CCCl)CCCl)cc1)C(=O)O	PC-3	cell growth or viability, CCK-8	48 h	IC50	> 50000 nM
CCC(=O)Oc1cccc2c1C(=O)C=CC2=O	HFF-1	cell growth or viability, MTT	48 h	IC50	7800 nM
CC(=O)O[C@H]1C[C@H](O[C@H]2[C@@H](O)C[C@H](O[C@H]3[C@@H](O)C[C@H](O[C@H]4CC[C@@]5(C)[C@H](CC[C@@H]6[C@@H]5C[C@@H](O)[C@]5(C)[C@@H](C7=CC(=O)OC7)CC[C@]65O)C4)O[C@@H]3C)O[C@@H]2C)O[C@H](C)[C@H]1O[C@@H]1O[C@H](CO)[C@@H](O)[C@H](O)[C@H]1O	A549	cell growth or viability, MTT	5 µM, 24 h	inhibition	74.8%
CN1CCN(c2ccc(-c3cnc4[nH]cc(C(=O)c5ccc(F)cc5)c4c3)cc2)CC1	A549	cell growth or viability, MTT	10 µM, 48 h	viability	73%
O=C(O)CCCc1ccc(N(CCCl)CCCl)cc1	PC-3	cell growth or viability, CCK-8	48 h	IC50	> 50000 nM
COc1ccc(C(=O)c2c[nH]c3ncc(-c4ccc(N5CCN(S(C)(=O)=O)CC5)nc4)cc23)cc1	A549	cell growth or viability, MTT	10 µM, 48 h	viability	80.2%
Nc1nc2c(c(=O)[nH]1)C[C@@H](CCc1ccc(C(=O)N[C@@H](CCC(=O)O)C(=O)O)cc1)CN2	R2/PCFT4	cell growth or viability	96 h, pH 7.2	IC50	248 nM
O=C(c1ccc(F)cc1)c1c[nH]c2ncc(-c3ccnc(N4CCOCC4)c3)cc12	A549	cell growth or viability, MTT	10 µM, 48 h	viability	94.1%
CNC(=O)c1cc(Oc2ccc(NC(=O)Nc3cc(C(C)(C)C)nn3-c3ccc4ncccc4c3)c(F)c2)ccn1	HUVEC	cell migration	–	IC50	0.022 nM
Cc1cc(C)cc(COc2cc3c(cc2OCc2cc(C)cc(C)c2)[C@H]2C[C@](O)(Cc4cn(-c5ccc(S(=O)(=O)F)cc5)nn4)C[C@H](C)N2CC3)c1	PC-3	cell growth or viability, MTT	–	IC50	392 nM
CC(C)(C)OC(=O)N1CCN(c2ccc(-c3cnc4[nH]cc(C(=O)c5ccc(F)cc5)c4c3)cn2)CC1	A549	cell growth or viability, MTT	10 µM, 48 h	viability	76.3%
